Data reported in ChEMBL document CHEMBL1125388, “New modified heterocyclic phenylalanine derivatives. Incorporation into potent inhibitors of human renin” (J Med Chem, 1992).
Several values for one entry are separate records, joined by “and”; a condition that tells them apart may be missing. Equal values may be shown once.

Each molecule was assayed against T1, Renin (Homo sapiens, UniProt P00797) (assay: Inhibition of human recombinant renin).
T1 sequence (P00797 whole entry): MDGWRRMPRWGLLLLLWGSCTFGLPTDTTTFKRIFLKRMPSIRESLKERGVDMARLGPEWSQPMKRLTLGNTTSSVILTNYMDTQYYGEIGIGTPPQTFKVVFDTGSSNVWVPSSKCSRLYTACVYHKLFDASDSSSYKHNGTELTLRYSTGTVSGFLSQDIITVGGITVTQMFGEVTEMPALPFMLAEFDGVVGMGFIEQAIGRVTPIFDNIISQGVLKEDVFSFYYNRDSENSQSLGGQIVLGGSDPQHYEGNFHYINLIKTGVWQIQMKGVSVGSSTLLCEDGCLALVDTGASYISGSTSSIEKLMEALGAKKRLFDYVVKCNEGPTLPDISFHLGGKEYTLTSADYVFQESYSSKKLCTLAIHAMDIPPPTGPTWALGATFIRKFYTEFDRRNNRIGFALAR
In short: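 Recombinant human renin (0.05 GU/mL, set to generate 30-40 ng A1/mL per h) incubated with 20 μM human renin substrate stock, pH 5.7 phosphate buffer with BSA, EDTA and PMSF, 1% DMSO final, 37 °C for 1 h; 4 °C blank tubes. RIA (3 h room temperature, γ counting) against standard curve; IC50 reported.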
`COC(=O)C(O)[C@H](CC1CCCCC1)NC(=O)C(CC(C)C)NC(=O)[C@H](Cc1ccccc1)NC(=O)OC(C)(C)C` (stereo not given in full) was tested, and the IC50 was 8 nM and 24 nM.
`CC(C)CC(NC(=O)[C@H](Cc1ccccc1)N1Cc2ccccc2C1=O)C(=O)N[C@@H](CC1CCCCC1)C(O)C(=O)OC(C)C` (stereo not given in full) gave an IC50 of 36 nM.
`COC(=O)C(O)[C@H](CC1CCCCC1)NC(=O)C(CC(C)C)NC(=O)[C@H](Cc1ccccc1)N1Cc2ncccc2C1=O` (stereo not given in full) was tested, and the IC50 was 207 nM.
In the case of `CC(C)CC(NC(=O)[C@H](Cc1ccccc1)N1CC2CCCN2C1=O)C(=O)N[C@@H](CC1CCCCC1)C(O)C(=O)OC(C)C` (stereo not given in full), the IC50 is reported as 141 nM.
For `COC(=O)C(O)[C@H](CC1CCCCC1)NC(=O)C(CC(C)C)NC(=O)[C@H](Cc1ccccc1)N1C(=O)c2cccc3cccc(c23)C1=O` (stereo not given in full), the IC50 was 391 nM.
`COC(=O)C(O)[C@H](CC1CCCCC1)NC(=O)C(CC(C)C)NC(=O)[C@H](Cc1ccccc1)N1Cc2ccccc2C1=O` (stereo not given in full) was tested, and the IC50 was 23 nM.
`CC(C)CC(NC(=O)[C@H](Cc1ccccc1)N1CCCC1=O)C(=O)N[C@@H](CC1CCCCC1)C(O)C(=O)OC(C)C` (stereo not given in full) gave an IC50 of 157 nM.
Work on `CCCC[C@H](NC(=O)[C@H](Cc1ccccc1)N1Cc2ccccc2C1=O)C(=O)N[C@@H](CC1CCCCC1)C(O)C(=O)OC(C)C` (stereo not given in full) yielded an IC50 of 16 nM.
With `CC(C)CC(NC(=O)[C@H](Cc1ccccc1)N1Cc2nccn2C1=O)C(=O)N[C@@H](CC1CCCCC1)C(O)C(=O)OC(C)C` (stereo not given in full) the IC50 was 100 nM.
Work on `CCC[C@H](NC(=O)[C@H](Cc1ccccc1)N1Cc2ccccc2C1=O)C(=O)N[C@@H](CC1CCCCC1)C(O)C(=O)OC(C)C` (stereo not given in full) yielded an IC50 of 8.9 nM.
With `COC(=O)C(O)[C@H](CC1CCCCC1)NC(=O)C(Cc1cnc[nH]1)NC(=O)[C@H](Cc1ccccc1)N1Cc2ccccc2C1=O` (stereo not given in full) the IC50 was 186 nM.
Work on `CC(C)CC(NC(=O)[C@H](Cc1ccccc1)N1Cc2cccc3cccc(c23)C1=O)C(=O)N[C@@H](CC1CCCCC1)C(O)C(=O)OC(C)C` (stereo not given in full) yielded an IC50 of 80 nM.

These molecules were tested against T2, Renin (Homo sapiens) (UniProt P00797) (assay: Inhibition of human recombinant renin at 1 uM).
T2 sequence (whole entry): T1 sequence (P00797 whole entry)
In the case of `COC(=O)C(O)[C@H](CC1CCCCC1)NC(=O)C(CC(C)C)NC(=O)[C@H](Cc1ccccc1)N1CC(C)(C)OC1=O` (stereo not given in full), the inhibition is reported as 86.4%.
`COC(=O)C(O)[C@H](CC1CCCCC1)NC(=O)C(CC(C)C)NC(=O)[C@H](Cc1ccccc1)N1C(=O)OC(C)(C)C1C` (stereo not given in full) gave an inhibition of 76%.
With `COC(=O)C(O)[C@H](CC1CCCCC1)NC(=O)C(CC(C)C)NC(=O)[C@H](Cc1ccccc1)N1C(=O)c2ccccc2C1=O` (stereo not given in full) the inhibition was 45%.
